Assay results: publication PMC3996483 (Scientific Reports, 2014)
“Also recorded” adds a separate entry of the source.

Key:
[1] = test system: HCV genotype 2a (J6); conditions: cited from earlier work
[2] = Solubility; assay type: physicochemical; conditions: pH 7, aqueous buffer
[3] = test system: HCV genotype 1a; conditions: cited from earlier work
[4] = target: T1, L31V NS5A^26–202, HCV genotype 1b (con1) (Hepatitis C virus genotype 1b, UniProt Q9WMX2, L2003V); assay: MST binding assay, L31V resistance mutant
T1 sequence (Q9WMX2 1998-2174 L2003V): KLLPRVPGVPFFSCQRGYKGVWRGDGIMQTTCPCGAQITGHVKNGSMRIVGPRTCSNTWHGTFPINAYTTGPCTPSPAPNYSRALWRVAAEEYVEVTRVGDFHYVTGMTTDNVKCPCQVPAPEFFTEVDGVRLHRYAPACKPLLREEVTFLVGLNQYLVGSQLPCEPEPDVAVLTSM

[5] = target: T2, NS5A^26–202 domain 1, HCV genotype 1b (con1) (Hepatitis C virus genotype 1b, UniProt Q9WMX2); assay: MST binding assay, NS5A domain 1 residues 26–202
T2 sequence (Q9WMX2 1998-2174): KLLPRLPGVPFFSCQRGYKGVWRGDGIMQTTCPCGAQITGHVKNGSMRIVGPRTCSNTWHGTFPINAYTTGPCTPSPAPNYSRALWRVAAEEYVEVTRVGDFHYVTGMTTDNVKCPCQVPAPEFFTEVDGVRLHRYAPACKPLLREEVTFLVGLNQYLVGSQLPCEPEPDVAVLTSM
Method in brief: (§1)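 Recombinant HCV 1b (con1) NS5A was expressed with a 6-His/TEV tag, Ni- and size-exclusion purified, and the tag cleaved. Ligand: 16-step 2–4-fold dilutions. Capillaries were heated at 40% laser for 30 s, then cooled 5 s. Fnorm normalised to baseline and maximum; KD by mass-action fit; ≥3 replicates.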

[6] = test system: HCV replicon (NS5A genotypes and subtypes); conditions: cited from earlier work
[7] = target: T3, NS5A^33–202 domain 1, HCV genotype 1b (con1) (Hepatitis C virus genotype 1b, UniProt Q9WMX2); assay: MST binding assay, NS5A domain 1 residues 33–202
T3 sequence (Q9WMX2 2005-2174): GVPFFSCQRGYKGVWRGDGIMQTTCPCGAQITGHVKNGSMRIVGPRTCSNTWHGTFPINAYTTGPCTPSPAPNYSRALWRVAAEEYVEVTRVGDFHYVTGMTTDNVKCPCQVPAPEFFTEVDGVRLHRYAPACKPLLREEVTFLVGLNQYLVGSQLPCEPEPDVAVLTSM
Method in brief: as §1

[8] = target: T3, NS5A^33–202 domain 1, HCV genotype 1b (con1); assay: SEC-MALLS analysis of NS5A oligomerisation state; conditions: NS5A^33–202 alone 39 ± 5 kDa (dimer), dimerisation state not affected
Method in brief: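 Multi-angle laser light scattering was run in batch mode (0.1 ml/min) and after size-exclusion (0.35 ml/min). Protein was run at 0.3–4 mg/ml with refractive-index detection and dn/dc 0.185; BSA served as control. Weight-average molar mass was taken from all points.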

[9] = test system: HCV genotype 1b (con1); conditions: cited from earlier work
[10] = test system: HCV genotype 3a (S52); conditions: cited from earlier work
[11] = target: T4, Y93H NS5A^33–202, HCV genotype 1b (con1) (Hepatitis C virus genotype 1b, UniProt Q9WMX2, Y2065H); assay: MST binding assay, Y93H resistance mutant
T4 sequence (Q9WMX2 2005-2174 Y2065H): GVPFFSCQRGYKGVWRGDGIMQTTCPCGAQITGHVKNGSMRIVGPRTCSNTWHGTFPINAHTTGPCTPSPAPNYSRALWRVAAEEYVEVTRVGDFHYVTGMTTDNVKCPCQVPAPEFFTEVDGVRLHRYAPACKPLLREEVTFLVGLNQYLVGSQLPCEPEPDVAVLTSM

[12] = test system: Y93H NS5A^33–202, HCV genotype 1b (con1); assay: MST binding assay, Y93H resistance mutant; design: species or system Hepatitis C virus; conditions: MST in vitro assay, Y93H NS5A^33–202 vs NS5A^33–202
[13] = target: the molecule itself; assay: SEC-MALS

Molecule | decrease in EC50 by Y93H/C resistance mutation ([1]; Y93H/C) | EC50 ([1]; replicon) | solubility [2] | decrease in EC50 by Y93H/C resistance mutation ([3]; genotype 1a (H77), Y93H/C) | EC50 ([3]; replicon, genotype 1a (J1)) | KD / binding (in words) [4] | Kd [5] | resistance conferred by L31V/M/F mutations ([6]; NS5A L31V/M/F) | resistance conferred by Y93H/N/C mutations ([6]; NS5A Y93H/N/C) | EC50 ([6]; replicon, most genotypes and subtypes) | Kd [7] | Compound binding after incubation of NS5A with excess 5rU ([7]; MST, NS5A^33–202 incubated with 100-fold excess 5rU prior to adding compound) | average molecular weight of NS5A^33–202 after addition of substance [8] | resistance conferred by L31V mutation ([9]; replicon assays, L31V) | decrease in EC50 by Y93H/C resistance mutation ([9]; replicon, Y93H/C) | decrease in EC50 by Y93H/C resistance mutation ([10]; Y93H/C) | EC50 ([10]; replicon) | Kd [11] | decrease in KD (binding), Y93H versus wild type [12] | stoichiometry N [13]
COC(=O)N[C@H](C(=O)N1CCC[C@H]1c1nc(-c2ccc(-c3ccc(-c4c[nH]c([C@@H]5CCCN5C(=O)[C@@H](NC(=O)OC)C(C)C)n4)cc3)cc2)c[nH]1)C(C)C [BMS-790052, daclatasvir] | 143 fold | 14 nM | < 1.6 µg/mL | 220 fold | 1.1 nM | did not show any detectable binding; also recorded: no detectable binding | 210 ± 46 nM | 23- to 3,350 fold | 19- to 47,000 fold | 0.002 to 0.15 nM | 8 ± 3 nM | eliminated binding | 41 ± 7 kDa | 23 fold | ~ 5 fold | 2,111 fold | 0.9 nM | > 500 nM | > 50 fold | 
HCV genotype 1b (con1) NS5A domain 1, residues 33–202 (domain or fragment, Hepatitis C virus genotype 1b (con1), UniProt Q9WMX2 2005-2174, looked up) GVPFFSCQRGYKGVWRGDGIMQTTCPCGAQITGHVKNGSMRIVGPRTCSNTWHGTFPINAYTTGPCTPSPAPNYSRALWRVAAEEYVEVTRVGDFHYVTGMTTDNVKCPCQVPAPEFFTEVDGVRLHRYAPACKPLLREEVTFLVGLNQYLVGSQLPCEPEPDVAVLTSM |  |  |  |  |  |  |  |  |  |  |  |  |  |  |  |  |  |  |  | 2
